Assay results: ChEMBL document CHEMBL4354819, “Discovery of Novel Small Molecule Dual Inhibitors Targeting Toll-Like Receptors 7 and 8” (J Med Chem, 2019)
The source made the active and inactive calls. The calls are words filed in the database; no cut-off is given here.

Key:
[1] = molecular target: T1, Toll-like receptor 8 (Homo sapiens) (UniProt Q9NR97); test: Inhibition of human TLR8 expressed in HEK293 cells assessed as reduction in R848-induced NFkappaB production at 1.5 to 5 uM incubated for 16 hrs by quanti-blue SEAP assay
T1 sequence (whole entry): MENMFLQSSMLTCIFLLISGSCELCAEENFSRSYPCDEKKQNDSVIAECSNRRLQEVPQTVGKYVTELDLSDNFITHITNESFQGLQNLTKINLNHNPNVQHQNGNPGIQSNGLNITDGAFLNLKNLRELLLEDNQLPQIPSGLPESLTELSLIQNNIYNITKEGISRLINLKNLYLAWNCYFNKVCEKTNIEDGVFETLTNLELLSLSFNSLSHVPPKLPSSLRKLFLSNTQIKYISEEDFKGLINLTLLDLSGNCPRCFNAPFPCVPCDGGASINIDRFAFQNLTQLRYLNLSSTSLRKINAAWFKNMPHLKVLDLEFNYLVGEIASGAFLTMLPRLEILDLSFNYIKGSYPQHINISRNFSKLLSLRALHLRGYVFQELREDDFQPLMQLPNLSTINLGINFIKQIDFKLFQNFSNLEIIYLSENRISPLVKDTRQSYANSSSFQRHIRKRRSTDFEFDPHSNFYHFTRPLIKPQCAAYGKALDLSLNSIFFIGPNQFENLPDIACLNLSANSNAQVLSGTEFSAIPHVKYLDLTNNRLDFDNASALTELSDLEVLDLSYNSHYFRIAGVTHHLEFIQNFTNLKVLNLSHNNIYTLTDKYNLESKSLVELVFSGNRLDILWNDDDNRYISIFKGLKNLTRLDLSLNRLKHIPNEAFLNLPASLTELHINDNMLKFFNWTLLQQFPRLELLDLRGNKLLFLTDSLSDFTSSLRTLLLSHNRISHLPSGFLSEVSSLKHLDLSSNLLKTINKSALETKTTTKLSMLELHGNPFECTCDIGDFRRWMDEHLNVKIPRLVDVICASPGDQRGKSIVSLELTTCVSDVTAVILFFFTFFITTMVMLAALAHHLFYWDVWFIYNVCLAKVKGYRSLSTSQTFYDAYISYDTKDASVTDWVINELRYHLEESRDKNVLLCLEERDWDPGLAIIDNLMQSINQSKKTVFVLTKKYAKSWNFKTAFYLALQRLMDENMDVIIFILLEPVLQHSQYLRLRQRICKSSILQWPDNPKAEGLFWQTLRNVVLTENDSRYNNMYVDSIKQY

[2] = molecular target: Toll-like receptor 3 (Homo sapiens) (UniProt O15455); test: Inhibition of human TLR3 expressed in HEK293 cells assessed as reduction in poly(I:C)-induced NFkappaB production at 1.5 to 5 uM incubated for 16 hrs by quanti-blue SEAP assay; type: cell-based
Toll-like receptor 3 (Homo sapiens), sequence (O15455 whole entry): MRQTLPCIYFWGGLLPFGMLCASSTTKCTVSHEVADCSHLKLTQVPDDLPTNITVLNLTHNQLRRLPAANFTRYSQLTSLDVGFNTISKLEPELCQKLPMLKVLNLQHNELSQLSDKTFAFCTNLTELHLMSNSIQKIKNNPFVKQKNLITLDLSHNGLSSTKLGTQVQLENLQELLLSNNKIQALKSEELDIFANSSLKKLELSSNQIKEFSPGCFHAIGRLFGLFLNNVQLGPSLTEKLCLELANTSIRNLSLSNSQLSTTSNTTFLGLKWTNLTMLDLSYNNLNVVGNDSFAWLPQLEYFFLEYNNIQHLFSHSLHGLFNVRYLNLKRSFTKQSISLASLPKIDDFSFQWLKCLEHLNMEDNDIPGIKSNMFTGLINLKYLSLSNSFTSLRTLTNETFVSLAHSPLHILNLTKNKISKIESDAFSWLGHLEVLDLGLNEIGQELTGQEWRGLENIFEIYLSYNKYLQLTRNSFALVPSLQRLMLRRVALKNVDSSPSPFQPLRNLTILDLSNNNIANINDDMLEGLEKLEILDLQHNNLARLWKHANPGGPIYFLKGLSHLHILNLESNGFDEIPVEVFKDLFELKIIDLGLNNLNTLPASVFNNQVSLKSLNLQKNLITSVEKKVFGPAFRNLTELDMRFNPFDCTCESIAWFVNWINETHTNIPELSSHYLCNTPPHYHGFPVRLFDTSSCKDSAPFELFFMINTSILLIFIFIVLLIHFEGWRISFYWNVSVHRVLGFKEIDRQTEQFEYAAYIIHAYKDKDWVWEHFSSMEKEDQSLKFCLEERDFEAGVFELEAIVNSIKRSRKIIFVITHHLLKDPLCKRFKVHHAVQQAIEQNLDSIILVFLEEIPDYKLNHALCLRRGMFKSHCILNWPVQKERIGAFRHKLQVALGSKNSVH
Procedure, shortened: (§1)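 Selectivity panel in stably transfected HEK 293-Blue cells, each overexpressing one human TLR with an inducible SEAP reporter. Agonists: Pam3CSK4 (TLR1/2), Pam2CSK4 (TLR2/6), poly(I:C) (TLR3), LPS (TLR4), R848 (TLR7/8), ODN 2006 (TLR9). Cells were exposed to compound for 16 h. Activity = (raw − untreated)/(ligand + solvent − untreated), with ligand + solvent set as 100%.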

[3] = molecular target: T2, Toll-like receptor 7 (Homo sapiens) (UniProt Q9NYK1); test: Inhibition of human TLR7 expressed in HEK293 cells assessed as reduction in resiquimod-induced NFkappaB production at 1.5 to 5 uM incubated for 16 hrs by quanti-blue SEAP assay; type: cell-based
T2 sequence (whole entry): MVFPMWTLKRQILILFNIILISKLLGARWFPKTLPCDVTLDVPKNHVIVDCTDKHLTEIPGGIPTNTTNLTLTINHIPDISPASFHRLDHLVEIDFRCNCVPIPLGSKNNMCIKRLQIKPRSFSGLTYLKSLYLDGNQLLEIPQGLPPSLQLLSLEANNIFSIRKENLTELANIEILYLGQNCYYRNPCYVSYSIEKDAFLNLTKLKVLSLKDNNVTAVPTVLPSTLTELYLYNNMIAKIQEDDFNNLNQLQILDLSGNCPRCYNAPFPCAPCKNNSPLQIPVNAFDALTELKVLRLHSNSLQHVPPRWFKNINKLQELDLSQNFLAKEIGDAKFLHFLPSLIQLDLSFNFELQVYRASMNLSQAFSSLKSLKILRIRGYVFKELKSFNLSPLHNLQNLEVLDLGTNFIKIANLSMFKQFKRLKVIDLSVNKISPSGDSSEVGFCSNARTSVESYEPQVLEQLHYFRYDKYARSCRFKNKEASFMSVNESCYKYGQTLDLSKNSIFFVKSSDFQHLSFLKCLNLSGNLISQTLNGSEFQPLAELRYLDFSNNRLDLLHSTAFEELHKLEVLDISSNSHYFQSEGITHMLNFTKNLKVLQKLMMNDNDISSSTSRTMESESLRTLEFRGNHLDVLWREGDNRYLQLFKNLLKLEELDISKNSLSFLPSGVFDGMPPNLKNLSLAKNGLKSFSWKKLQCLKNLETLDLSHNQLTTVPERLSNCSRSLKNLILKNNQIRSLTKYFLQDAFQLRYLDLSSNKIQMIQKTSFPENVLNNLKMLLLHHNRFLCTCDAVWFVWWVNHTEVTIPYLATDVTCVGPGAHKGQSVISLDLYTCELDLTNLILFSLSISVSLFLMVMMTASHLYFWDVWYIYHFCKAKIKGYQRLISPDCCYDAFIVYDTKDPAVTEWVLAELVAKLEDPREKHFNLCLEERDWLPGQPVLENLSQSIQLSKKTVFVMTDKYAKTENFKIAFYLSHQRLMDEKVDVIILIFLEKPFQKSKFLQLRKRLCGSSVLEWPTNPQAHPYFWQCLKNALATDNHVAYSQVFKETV
Procedure, shortened: as §1

[4] = molecular target: TLR2/TLR6 (Homo sapiens) (UniProt O60603+Q9Y2C9); test: Inhibition of human TLR2/6 expressed in HEK293 cells assessed as reduction in Pam2CSK4-induced NFkappaB production at 1.5 to 5 uM incubated for 16 hrs by quanti-blue SEAP assay; type: cell-based
Procedure, shortened: as §1

[5] = molecular target: T1, Toll-like receptor 8 (Homo sapiens); test: (§2) Inhibition of human TLR8 expressed in HEK293 cells assessed as reduction in R848-induced NFkappaB production incubated for 16 hrs by quanti-blue SEAP assay; type: cell-based
Procedure, shortened: (§3)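 HEK 293-Blue cells stably expressing hTLR7 or hTLR8 with an inducible SEAP reporter were incubated 16 h with compound under 1 µg/mL R848 stimulation. SEAP was read at 620 nm. Data were normalized to the R848 control, and IC50 was taken from concentration-response curves. […] Mean ± s.d., n = 3 independent experiments.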

[6] = molecular target: T3, Toll-like receptor 8 (Homo sapiens, UniProt Q9NR97); test: as §2; type: cell-based
T3 sequence (Q9NR97 whole entry): T1 sequence (whole entry)
Procedure, shortened: as §3

[7] = molecular target: T1, Toll-like receptor 8 (Homo sapiens); test: Inhibition of human TLR8 expressed in HEK293 cells assessed as reduction in R848-induced NFkappaB production at 1.5 to 5 uM incubated for 16 hrs by quanti-blue SEAP assay; type: cell-based
Procedure, shortened: as §1

[8] = molecular target: T2, Toll-like receptor 7 (Homo sapiens); test: Inhibition of human TLR7 expressed in HEK293 cells assessed as reduction in R848-induced NFkappaB production incubated for 16 hrs by quanti-blue SEAP assay; type: cell-based
Procedure, shortened: as §3

[9] = test system: HEK293; test: Cytotoxicity against human HEK293 cells transfected with human TLR8 assessed as reduction in cell viability up to 5 uM incubated for 16 hrs by WST-1 assay; type: cell-based; conditions: hek293, 16 h
[10] = molecular target: Toll-like receptor 4 (Homo sapiens) (UniProt O00206); test: Inhibition of human TLR4 expressed in HEK293 cells assessed as reduction in LPS-induced NFkappaB production at 1.5 to 5 uM incubated for 16 hrs by quanti-blue SEAP assay; type: cell-based
Toll-like receptor 4 (Homo sapiens), sequence (O00206 whole entry): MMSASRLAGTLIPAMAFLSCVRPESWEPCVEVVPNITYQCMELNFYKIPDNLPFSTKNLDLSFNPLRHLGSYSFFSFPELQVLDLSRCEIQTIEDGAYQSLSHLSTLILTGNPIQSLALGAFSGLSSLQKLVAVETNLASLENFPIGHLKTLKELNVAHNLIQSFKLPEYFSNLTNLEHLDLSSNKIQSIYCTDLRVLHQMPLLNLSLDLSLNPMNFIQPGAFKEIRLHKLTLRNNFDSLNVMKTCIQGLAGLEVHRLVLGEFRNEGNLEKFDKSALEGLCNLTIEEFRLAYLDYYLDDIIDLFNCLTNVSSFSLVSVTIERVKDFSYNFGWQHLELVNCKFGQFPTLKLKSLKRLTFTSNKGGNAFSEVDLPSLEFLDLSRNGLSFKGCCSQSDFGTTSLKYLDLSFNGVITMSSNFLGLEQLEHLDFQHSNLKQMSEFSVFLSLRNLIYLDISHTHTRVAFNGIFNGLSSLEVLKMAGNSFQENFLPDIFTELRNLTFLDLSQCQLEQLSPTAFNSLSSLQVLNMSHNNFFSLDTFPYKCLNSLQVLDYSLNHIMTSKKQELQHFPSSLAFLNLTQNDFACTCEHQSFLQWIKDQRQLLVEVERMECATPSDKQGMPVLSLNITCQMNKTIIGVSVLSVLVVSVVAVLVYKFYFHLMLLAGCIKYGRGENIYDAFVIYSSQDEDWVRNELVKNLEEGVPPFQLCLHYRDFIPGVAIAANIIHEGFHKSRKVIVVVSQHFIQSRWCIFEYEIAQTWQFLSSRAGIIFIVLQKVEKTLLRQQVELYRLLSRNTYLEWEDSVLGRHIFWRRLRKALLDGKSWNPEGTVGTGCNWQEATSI
Procedure, shortened: as §1

[11] = test system: HEK293; test: Inhibition of human TLR1/2 expressed in HEK293 cells assessed as reduction in Pam3CSK4-induced NFkappaB production at 1.5 to 5 uM incubated for 16 hrs by quanti-blue SEAP assay; type: cell-based
Procedure, shortened: as §1

inhibition [1]: Active
inhibition [2]: inactive
inhibition [3]: inactive
inhibition [4]: inactive
inhibition [5]: Dose-dependent effect
IC50 [6]: 1400 nM
inhibition [7]: Active
inhibition [8]: Dose-dependent effect
inhibition [10]: inactive
Compound: N#Cc1c(Cl)cccc1Oc1ccc(-c2nnco2)cc1
Activity [9]: Non-Toxic
inhibition [11]: inactive
